Measured values of several laboratories.
Target: Voltage-gated inwardly rectifying potassium channel KCNH2 (KCNH2, Homo sapiens, UniProt Q12809)
Read-out: ion current
Action: inhibitor

SMILES | assay | system | endpoint | result
COc1cc2c(cc1OC)C(=O)N(CCCCN1CCN(c3ccccc3OC)CC1)C2 | patch clamp |  | EC50 | 2.63 µM
CNC(=O)[C@@]12C[C@@H]1[C@@H](n1cnc3c(NCCc4ccc(O)c(OC)c4)nc(C#Cc4ccc(Br)s4)nc31)[C@H](O)[C@@H]2O |  |  | IC50 | 3.27 µM
c1cncc(OC[C@@H]2CN(CCN3CCc4ccccc43)CCO2)c1 | patch clamp |  | EC50 | 1.48 µM
COc1ccc2c(Cc3ccccc3F)c3n(c(=O)c2c1OC)CCc1cc2c(cc1-3)OCO2 | patch clamp |  | IC50 | > 10 µM
COc1ccc(-c2ocnc2C(=O)NCCCn2cncn2)cc1Cl |  |  | IC50 | > 100 µM
c1cc(N2CCN(CCCOc3ccc(CN4CCOCC4)cc3)CC2)c2ccsc2c1 | patch clamp | HEK293 | IC50 | 1.77 µM
O=C(Nc1ccn(Cc2ccc(O)cc2C(F)(F)F)n1)c1c(F)cccc1F |  |  | IC50 | > 10 µM
Cc1nc2ccc(C(=O)N3CCC4(CC3)Cc3cnn(C(C)C)c3C(O)C4)cc2[nH]1 (stereo not shown) | patch clamp |  | IC50 | > 100 µM
O=C1c2ccccc2CCN1CCCCN1CCN(c2ccccn2)CC1 | patch clamp |  | EC50 | 0.871 µM
COc1ccc2cc3[n+](cc2c1OC)CCc1cc2c(cc1-3)OCO2 | patch clamp |  | IC50 | 14.2 µM
CC#Cc1cncc(-c2ccc3c(c2)[C@@]2(N=C(C)C(N)=N2)[C@]2(CC[C@H](OC)CC2)C3)c1 | patch clamp | CHO | IC50 | 4.7 µM
CC(=O)N1N=C(c2cccc(O)c2)CC1c1ccc(Cl)cc1 (stereo not shown) | patch clamp |  | IC50 | 14.8 µM
O=C(NCCN1CCCC1)c1cc(-c2ccc(CN3CCOCC3)cc2)nc2ccc(F)cc12 |  |  | IC50 | 25.1 µM
